bIAP act: intestinal alkaline phosphatase (bovine) activation. purified bovine IAP, CDP-star luminescence, 30 min; hits give high values; fold of DMSO-control signal, blank-subtracted. activation factor at 20 µM. 200,000 tested, 0.17% active. AID 1016;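 active = activation factor of 2 or more at 20 µM, a signal rise over negative controls twice the positive control's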
mIAP activ: increases mouse intestinal alkaline phosphatase activity; muIAP, CDP-Star luminescence, 30 min; hits give high values; 1 = vehicle-only enzyme signal, 0 = enzyme-free wells; activation factor at 10 µM; 330,000 tested, 0.24% active; AID 2805;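 active = activation factor of at least 2 at 20 µM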
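also added = chemiluminescent substrate CDP-Star | test system = mouse IAP enzyme | signal = chemiluminescence readout | compound = DMSO-dissolved test compounds | incubation = 30 min at room temperature | benchmarks = DMSO wells, no-enzyme wells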
hIAP inh: blocks human intestinal alkaline phosphatase | P09923 | purified IAP, CDP-Star luminescence, 30 min | inhibition, % at 10 µM | 330,000 tested, 0.12% active;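 active = inhibition reaching a set limit with compound at 10 µM in the primary screen, cut at about 35% in these data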
Target sequence (P09923 whole entry, looked up): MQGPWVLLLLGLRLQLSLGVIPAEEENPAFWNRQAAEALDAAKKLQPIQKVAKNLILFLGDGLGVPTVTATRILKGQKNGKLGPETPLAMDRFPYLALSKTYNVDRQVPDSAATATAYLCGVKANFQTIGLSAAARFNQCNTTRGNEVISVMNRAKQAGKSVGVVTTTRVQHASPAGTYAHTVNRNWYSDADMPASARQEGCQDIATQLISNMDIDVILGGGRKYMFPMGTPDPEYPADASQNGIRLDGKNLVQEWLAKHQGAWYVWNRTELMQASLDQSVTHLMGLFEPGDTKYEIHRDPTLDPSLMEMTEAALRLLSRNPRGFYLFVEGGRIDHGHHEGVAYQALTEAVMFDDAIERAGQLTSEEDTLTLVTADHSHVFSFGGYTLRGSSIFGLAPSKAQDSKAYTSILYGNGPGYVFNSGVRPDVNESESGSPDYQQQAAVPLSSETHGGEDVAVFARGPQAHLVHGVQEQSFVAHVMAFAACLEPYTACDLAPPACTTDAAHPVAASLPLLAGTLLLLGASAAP
hIAP activ: increases human intestinal alkaline phosphatase activity. P09923. purified human IAP, CDP-Star luminescence, 30 min; hits give high values; 1 = vehicle-only enzyme, 0 = enzyme-free background. activation factor at 10 µM. 330,000 tested, 0.16% active;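 active = activation factor of the enzyme at least 2-fold when tested at 20 µM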
mIAP inh: mouse IAP inhibition. 330,000 tested, 0.2% active. inhibition, % at 10 µM. purified mouse IAP, CDP-Star luminescence, 30 min. AID 2806;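 active = inhibition of at least 40% at 10 µM in the primary screen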
bIAP inh: blocks bovine intestinal alkaline phosphatase activity; purified bovine IAP, CDP-star luminescence, 30 min; inhibition, % at 20 µM; AID 1019; 190,000 tested, under 10 active;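 active = over 50% inhibition of intestinal alkaline phosphatase at 20 µM in the single-dose screen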
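Assay system – bovine IAP enzyme · Quantity – bovine IAP at 1/65,000,000 final dilution · Detection – CDP-star luminescence signal · Times – 30 min reaction at room temperature · Also added – CDP-star substrate at 30 µM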
Hits are given with their value; - = inactive; . = no result shown. This is a sample that favours compounds with a hit; in the whole collection about 0.77% have one here.

SMILES	bIAP act	mIAP activ	hIAP inh	hIAP activ	mIAP inh	bIAP inh
Cc1ccc(C(C)NC(=S)NCc2ccc(F)cc2)c(C)c1 (centres undefined)	.	2.1	-	-	-	.
O=S(=O)(NC1CC1)c1ccc(S(=O)(=O)N(Cc2ccccn2)C2CC2)cc1	.	-	-	-	-	.
CCCCn1c(N)c(N(CCC(C)C)C(=O)c2ccc(C)c(S(=O)(=O)N3CCOCC3)c2)c(=O)[nH]c1=O	.	-	-	-	-	.
COc1ccc(-n2ccnc2SCC(=O)NO)cc1	-	-	-	-	-	-
O=C(Nc1cccnc1)Nc1cc(Cl)cc(Cl)c1	-	2.5	-	-	-	-
O=C(Oc1ccccc1C(=O)N1CCOCC1)c1ccc(Br)cc1	2.2	-	-	-	-	-
O=C(NCc1cccc2ccccc12)Nc1ccccc1	-	2	-	-	-	-
Cc1ccc(NC(=S)NCCC2=CCCCC2)cc1	-	-	-	-	-	-
CC(C)NC[C@@H](O)c1ccc(O)c(O)c1	-	-	-	-	43	-
Cc1ccc(CN2CC(C(=O)N(Cc3nnc(-c4ccccc4Cl)o3)C3CC3)CC2=O)cc1 (centres undefined)	.	-	-	-	-	.
CC1=C(C(=O)Nc2ccccc2F)C(c2cccs2)NC(=S)N1 (centres undefined)	-	-	-	-	-	-
O=C(CN(C(=O)Cn1nnc(-c2ccccc2F)n1)c1cccc2c1CCCC2)NCc1ccccc1	2.2	-	-	-	-	-
Cc1ccc(OCCC(=O)NNC(=O)c2ccc(Br)cc2)cc1	.	-	-	-	-	.
S=C(NCCc1ccccc1)Nc1ccccc1Cl	-	-	-	-	-	-
CC(CC(F)(F)F)N1CCC(n2nccc2NC(=O)CCCc2ccccc2)CC1 (centres undefined)	.	-	-	-	-	.
Cc1ccc(C(=O)Cn2c(=N)n(N)c3ccccc32)cc1	.	-	-	-	-	.
Cc1cc(Cl)ccc1Oc1ccccc1C(=O)CC#N	-	-	-	-	-	-
CC(=O)OCC(=O)c1c[nH]c2ccccc12	-	-	-	-	-	-
O=C1NC(=S)S/C1=C/c1ccc(N2CCOCC2)o1	-	-	-	-	53	-
COc1ccc(CNC(=O)Nc2cccc3ccccc23)cc1	-	2.1	-	-	-	-
O=C(Nc1ccccc1)Nc1ccc(Br)c(Cl)c1	-	3.3	-	-	-	-
CCOC(=O)c1cccc(NC(=S)NCc2ccc(C)cc2)c1	-	2.4	-	-	-	-
CC(=O)Nc1cccc(NC(=O)Nc2ccc(C)c(Cl)c2)c1	-	2.1	-	-	-	-
COc1ccc(S(=O)(=O)/N=C2/NC(=O)/C(=C/c3ccco3)S2)cc1	-	-	-	-	57	-
O=C(Cc1csc(-c2ccccc2)n1)Nc1ccc(C(F)(F)F)cc1	-	-	-	-	-	-
SMILES	bIAP act	mIAP activ	hIAP inh	hIAP activ	mIAP inh	bIAP inh
CC(Nc1n[nH]c(=O)[nH]c1=O)C(=O)N/N=C/c1cccs1 (centres undefined)	-	-	-	-	-	-
COc1c(Cl)cc(C(=O)NN)cc1Cl	-	-	-	-	-	-
CC(=O)Nc1nc(-c2cccs2)cs1	-	-	-	-	-	-
CCN(CC)S(=O)(=O)c1ccc(N2CCOCC2)c(NC(=O)c2[nH]c(C)c(C(C)=O)c2C)c1	.	-	-	-	-	.
O=C(O)c1cc(O)c2c(c1)C(=O)c1cc(O)cc(O)c1C2=O	-	-	-	-	40.1	-
O=c1cc(-c2ccc(O)cc2)oc2c(C3OCC(O)C(O)C3O)c(O)c(C3OC(CO)C(O)C(O)C3O)c(O)c12 (centres undefined)	.	-	-	-	43	.
O=C(NNC(=O)c1cccc2ccccc12)c1ccc(-c2ccccc2)cc1	-	-	-	-	-	-
O=C(/C=C/c1ccco1)NC(=S)Nc1ccccc1N1CCCC1	-	-	-	-	-	-
COc1ccccc1NC(=O)CSc1nc(=O)n(Cc2ccncc2)c2c1CCCC2	.	-	-	-	-	.
CCOP(=O)(OCC)C(NC(=O)Nc1ccc(Cl)cc1)c1ccccc1 (centres undefined)	-	2	-	-	-	-
Cc1ccc(CNC(=O)C2CCCN2C(=O)Nc2cccc(Cl)c2)cc1 (centres undefined)	.	-	-	-	-	.
CCCn1c(N)c(C(c2ccc(OC)cc2)N2CCN(c3ccccc3)CC2)c(=O)[nH]c1=O (centres undefined)	2.6	-	-	-	-	-
CCOc1ccc(Nc2nc(Nc3ccc(O)cc3)nc(C)c2[N+](=O)[O-])cc1	-	-	-	-	-	-
CCOC(=O)c1ccc(Nc2ncnc3nc[nH]c23)cc1	-	-	-	-	-	-
CCCNC(=O)c1ccc2c(c1)C1C3CCC(C3)C1C(c1ccccc1)N2 (centres undefined)	2	-	-	-	-	-
O=C(N1CCN(c2ccccc2F)CC1)C1(c2cccs2)CCOCC1	3.7	-	-	-	-	-
S=C(Nc1ccc(Cl)c(Cl)c1)NC1CCCCC1	-	3.2	-	-	-	-
COc1ccc(NC(=O)CN(c2cc(C)cc(C)c2)S(=O)(=O)c2c(C)noc2C)cc1OC	-	2.1	-	-	-	-
O=C(/C=C/c1ccc([N+](=O)[O-])cc1)NCc1cccs1	4.9	-	-	-	-	-
O=C(Nc1ccc(Oc2ccc(NC(=O)Nc3ccccc3Cl)cc2)cc1)Nc1ccccc1Cl	.	2	-	-	-	.
CC(OC(=O)c1cccc(S(=O)(=O)N2CCCCC2)c1)C(=O)NC1CCCCC1C (centres undefined)	.	-	-	-	-	.
CC(=O)OCC(=O)[C@@]1(O)CC[C@H]2[C@@H]3CCC4=CC(=O)C=C[C@]4(C)[C@H]3[C@@H](O)C[C@@]21C	380	-	-	-	-	.
CCCN(CC(=O)Nc1ccccc1C)C(=O)CCCc1c[nH]c2ccccc12	.	-	-	-	-	.
COCCn1nnnc1C(c1cc2c(C)cc(C)cc2[nH]c1=O)N1CCCCCC1 (centres undefined)	-	-	-	-	-	-
CCCCNC(=O)C(c1ccc(OCC(=O)OC)c(C(=O)OC)c1)N(CCc1c[nH]c2ccccc12)C(=O)CCCCCN1C(=O)NC(c2ccc(-c3ccccc3)cc2)C(C(=O)OCc2ccccc2)=C1C (centres undefined)	.	-	-	-	-	.
SMILES	bIAP act	mIAP activ	hIAP inh	hIAP activ	mIAP inh	bIAP inh
COc1ccc(NC(=O)c2ccc3c(=O)n(Cc4ccco4)c(=S)[nH]c3c2)c(OC)c1	-	-	-	-	45	-
O=C(Nc1cccc(F)c1)C1CCCN(S(=O)(=O)c2cnc[nH]2)C1 (centres undefined)	.	-	-	-	-	.
Cc1cccc(Nc2nc(-c3ccc(O)c(O)c3)cs2)n1	.	-	-	-	-	.
COC(=O)c1ccc(OC(=O)CCN2c3ccccc3Sc3ccccc32)cc1	5.1	-	-	-	-	-
O=C(Nc1ccc(F)cc1)NC1(C(=O)NCc2ccco2)CCCCC1	-	-	-	-	-	-
Cc1ccccc1NC(=O)CSc1nnnn1C	-	-	-	-	-	-
COc1ccc(/C=C2/C(=O)C(C)(C(C)C)CCC2C)cc1 (centres undefined)	.	-	-	-	-	.
COc1ccc(N=c2scc(-c3ccc(S(=O)(=O)N4CCOCC4)cc3)n2CCCO)cc1	-	.	.	.	.	-

Compound activity as filed in PubChem.
